# From PubChem BioAssay
# TLR4-MyD88 BLA: inhibitors of TLR4-MyD88 association in cells, primary screen, cell-based, HeLa CL3-4, BLA complementation, FRET ratio; Toll-like receptor 4 (Homo sapiens) + Myeloid differentiation primary response protein …; HeLa CL3-4 TLR4/MyD88 BLA complementation; inhibition, % at 8.4 µM; 200,000 compounds, 0.18% hits; in the data active means inhibition above about 25%;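 further: 0% = vehicle and 100% = reference inhibitor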
# TLR9-MyD88 block: inhibitors of TLR9-MyD88 association in cells, primary screen, cell-based, CHO, BLA complementation, fluorescence; Toll-like receptor 9 (Homo sapiens) + Myeloid differentiation primary response protein …; CCF4 FRET ratio; inhibition, % at 4.98 µM; 340,000 compounds, 0.21% hits; AID 504734, 2011;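 active means inhibition above the mean over all tested compounds plus 3 SD, cut at about 21% in these data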;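 further: 0% = DMSO only wells and 100% = clavulanate BLA inhibitor control wells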
# NOD2 RIPK2 PPI: NOD2-RIPK2 binding disruptors in cells, primary screen, fluorescence, CHO cells, BLA complementation; CCF4 ratio; inhibition, % at 4.98 µM; 360,000 compounds, 0.38% hits; in the data active means inhibition above about 21%;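 further: 0% = vehicle only and 100% = reference blocker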
# MC4R barr agon: MC4R agonists recruiting beta-arrestin, primary screen, cell-based, luminescence, agonist arm of biased-ligand search; Melanocortin receptor 4 (Homo sapiens), P32245; U2OS MC4R beta-arrestin complementation; percent of melanotan II response, DMSO zero; activation, % at 8.9 µM; 360,000 compounds, 0.98% hits; AID 540308, 2011;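 active means activation above a per-plate cutoff, the mean activation of sample wells on that plate plus 3 SD, cut at about 8% in these data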
# Target sequence (P32245 whole entry, looked up): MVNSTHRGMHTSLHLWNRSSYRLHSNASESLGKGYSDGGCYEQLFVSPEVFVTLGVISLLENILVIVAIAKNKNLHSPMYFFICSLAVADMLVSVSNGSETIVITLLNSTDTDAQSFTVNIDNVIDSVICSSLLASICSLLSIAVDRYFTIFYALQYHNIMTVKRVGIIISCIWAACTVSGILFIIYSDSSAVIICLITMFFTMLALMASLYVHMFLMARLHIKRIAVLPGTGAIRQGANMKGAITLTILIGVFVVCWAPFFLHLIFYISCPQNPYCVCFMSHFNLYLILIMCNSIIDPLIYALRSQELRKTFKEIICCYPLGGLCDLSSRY
# MC4R antagonist: MC4R antagonists of cAMP signaling, primary screen, cell-based, TR-FRET, antagonist arm of biased-ligand search; Melanocortin receptor 4 (Homo sapiens), P32245; 360,000 compounds, 0.48% hits; AID 540295, 2011; inhibition, % at 6.5 µM; MC4R-expressing cells, MTII-stimulated cAMP, LANCE TR-FRET;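 active means inhibition above its plate's cutoff, the mean of tested wells on that plate plus 3 SD, cut at about 29% in these data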;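 further: 0% = Melanotan II alone and 100% = Melanotan II plus saturating MCL0020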
#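 System – human MC4R-expressing U2OS cells · Also added – Melanotan II · Dosing – one concentration, 6.5 µM nominal · Timing – 30-min compound, 1-h challenge, 1-h detection, room temperature · Measured by – Eu-cAMP/anti-cAMP TR-FRET, emission 671 nm · Replicates – singlicate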
# The depositor's hits bear a star; . = no result given. Compounds with a hit are over-represented: about 1.8% of the library has one in this group of screens.
SMILES,TLR4-MyD88 BLA,TLR9-MyD88 block,NOD2 RIPK2 PPI,MC4R barr agon,MC4R antagonist
C#CCOCCOCCOCCNc1nc(N2CCN(C(=O)CCCCCCCCCCNC(=O)Cn3cc(CCCCCN)nn3)CC2)nc(N2CCN(C(=O)CCCCCCCCCCNC(=O)[C@H]([C@@H](C)CC)n3cc(CCCCN=C(N)N)nn3)CC2)n1,.,39.5*,35.1*,0.4,19.9
O=C(O)CCn1cc(/C=C/C(=O)c2ccc(Cl)cc2)c(-c2ccc(Br)cc2)n1,-0.9,-2.3,8.1,-0.8,35.0*
CSc1ncccc1C(=O)NCCc1ccccc1F,.,-1.2,7.8,-0.8,-1.9
Cc1ccc(C(=O)Nc2ccc(F)cc2)cc1NC1=NC2CS(=O)(=O)CC2S1 (centres undefined),.,6.6,2.7,0.5,4.8
O=C(COC(=O)/C=C/c1ccc(OC(F)F)cc1)NC(=O)NCc1ccccc1,.,-2.7,10.1,5.6,12.6
CC(=O)Nc1ccc(Nc2nc(C(F)(F)F)nc3c2nnn3Cc2ccccc2Cl)cc1,.,-4.6,8.0,8.9*,21.8
Cc1ccc(C)c(NC(=O)CCc2nnc3ccc(N4CCCCC4)nn23)c1,.,8.3,-2.4,-1.6,4.1
COc1cc(/C=C(/C#N)c2nc3ccccc3[nH]2)ccc1Oc1ncccc1[N+](=O)[O-],4.7,-2.2,2.3,14.5*,8.0
COc1cc(NC(=O)Cn2ncc3c2-c2ccccc2OC3)cc(OC)c1OC,0.2,0.4,30.3*,-1.3,-0.8
CCC(C)(C)c1nnc(NC(=O)CCC2CCCCC2)s1,.,.,4.2,1.4,7.7
CCCCCCSc1ccc(-c2nc3cnccn3c2NC2CCCCC2)cc1,.,.,-5.3,.,.
CC(C)C[C@H](NC(=O)N1CC(=O)Nc2ccccc21)C(=O)N1CCC(C(=O)O)CC1,.,-5.3,5.8,-1.7,2.9
COc1cc(C(=O)NC2CCCC(C)C2C)ccc1OCC(=O)N1CCOCC1 (centres undefined),.,-11.2,-3.1,-1.3,-0.8
Cc1ccc(OCC(=O)Nc2ccc(O)c(-c3nc4ccccc4o3)c2)cc1,-2.4,-0.7,-2.9,8.6*,2.2
O=c1[nH]c2ccc(Cl)cc2c(-c2ccccc2)c1[N+](=O)[O-],.,1.2,-8.9,9.3*,3.8
CCOc1ccc(/C=C/C(=O)Nc2ccccc2C(F)(F)F)cc1,6.9,-0.3,10.9,8.8*,7.1
O=C(CCN1C(=O)/C(=C/c2ccccc2)SC1=S)NCCc1ccc(O)cc1,.,6.1,-1.5,9.3*,4.7
COC(=O)c1nn(-c2ccc(OC)cc2)c(=O)cc1O,-8.7,5.9,1.2,-0.2,-5.4
Cc1cc(N2CCN(c3ccccc3)CC2)nc2ccccc12,.,1.8,-2.6,1.6,-2.1
O=C(NC(=S)Nc1ccc2oc(=O)ccc2c1)c1ccccc1F,.,.,-1.9,8.4*,4.2
OCC1(Cc2ccc(F)cc2F)CCCN(CCCc2ccccc2)C1 (centres undefined),.,-9.5,-17.8,9.5*,19.0
O=C(N/N=C/c1ccc(Cl)cc1Cl)c1ccncc1,.,8.5,6.3,-2.0,2.2
COc1ccccc1-c1nc2cc3ccccc3cc2nc1-c1ccccc1,-3.9,2.7,-2.0,-2.0,16.8
CCOC(=O)c1cnc2ccc(OC)cc2c1NCc1ccccc1,0.9,-1.8,-4.5,0.1,4.2
COc1ccc(/C=N\NC(=O)COc2ccc(C(C)(C)C)cc2)cc1Cn1nc(C)cc1C,7.4,5.2,-3.7,22.2*,4.3
SMILES,TLR4-MyD88 BLA,TLR9-MyD88 block,NOD2 RIPK2 PPI,MC4R barr agon,MC4R antagonist
Cc1ccc(C)c(N2CCN(S(=O)(=O)c3ccc(-c4ccc(=O)[nH]n4)o3)CC2)c1,.,-6.1,-0.7,11.4*,0.1
COC(=O)c1ccc(C2C(Oc3ccccc3)C(=O)N2CCc2ccc(OC)c(OC)c2)cc1 (centres undefined),3.7,1.2,-5.9,8.9*,5.6
COc1ccccc1CNC(=O)CN(c1cccc([N+](=O)[O-])c1)S(C)(=O)=O,16.9,-3.9,12.0,-1.8,25.8
NS(=O)(=O)c1ccc(CNC(=O)c2cc(=O)c3ccccc3o2)cc1,.,-4.4,-0.9,-2.0,1.6
O=C(O)c1ccccc1C(=O)c1ccc(F)c(F)c1,.,3.1,-6.9,-1.1,6.8
COC(=O)c1ccc(COc2ccc(/C=C(\C#N)c3nc4ccccc4[nH]3)cc2OC)o1,0.4,9.0,7.7,0.8,18.2
